Screens: PubChem BioAssay, Johns Hopkins Ion Channel Center
A selection: hits, their analogues and other compounds. The true share with any hit is near 3.1%.
KCNQ1 block: blocks the human KCNQ1 potassium channel; P51787; CHO-K1 KCNQ1, FluxOR thallium flux fluorescence; hits give high values; B-score at 10 µM; actives 1.3% (n = 310,000); AID 2642;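 active = compounds whose thallium flux B-score, printed positive for inhibition, exceeds three library SD while starting fluorescence stays within three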;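 note: channel opened by potassium depolarization with thallium stimulus after 20 min compound exposure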
KCNQ1 act: potentiators or activators of human KCNQ1 potassium channel | AID 2648 | actives 0.35% (n = 310,000) | B-score at 10 µM | CHO-K1 KCNQ1, thallium flux FluxOR fluorescence; hits give high values | P51787;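 active = fluorescence ratio B-score, a plate-corrected score, at least three library SD, with initial intensity B-score within 5 SD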
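Medium – assay buffer, equal DMSO in all wells · Material – CHO-K1 cell line with stable KCNQ1 potassium channel expression · Signal – kinetic FluxOR thallium fluorescence, 10-s 1-Hz baseline, 110-s post-stimulus read · Compound – single concentration per compound, DMSO matched to controls · Schedule – 37 °C overnight plating, 90-min dark dye load, 20-min compound pretreatment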
KCNK9 inh: blocks the human KCNK9 two-pore domain potassium channel | actives 1.2% (n = 310,000) | AID 488922 | Q9NPC2 | HEK293 KCNK9, FluxOR thallium flux fluorescence; hits give low values | B-score at 10 µM;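 active = ratio B-score over 3 SD below the library mean, with starting fluorescence within 5 SD of its mean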;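 note: negative B-score means less thallium flux so channel inhibition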
hERG protect: hERG (human) protection from proarrhythmic block | CHO-hERG, FluxOR thallium flux, dofetilide IC70 present | activation (rescue from dofetilide block), less the hit threshold, % at 10 µM | actives 0.51% (n = 310,000) | AID 1511;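 active = activation above the mean of controls blocked by dofetilide plus 5 SD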;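 note: thallium influx through hERG after potassium depolarization seen as dye fluorescence rise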
KCNK3 inh: human KCNK3 channel inhibition, primary screen; CHO-KCNK3 thallium flux, FluxOR fluorescence; hits give low values; B-score at 10 µM; O14649; actives 0.84% (n = 340,000);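 active = B-score under library mean minus 4 SD, starting fluorescence ratio at most library mean plus 5 SD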;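 note: more negative B-score means stronger inhibition of thallium flux through KCNK3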
Target sequence (O14649 whole entry, looked up): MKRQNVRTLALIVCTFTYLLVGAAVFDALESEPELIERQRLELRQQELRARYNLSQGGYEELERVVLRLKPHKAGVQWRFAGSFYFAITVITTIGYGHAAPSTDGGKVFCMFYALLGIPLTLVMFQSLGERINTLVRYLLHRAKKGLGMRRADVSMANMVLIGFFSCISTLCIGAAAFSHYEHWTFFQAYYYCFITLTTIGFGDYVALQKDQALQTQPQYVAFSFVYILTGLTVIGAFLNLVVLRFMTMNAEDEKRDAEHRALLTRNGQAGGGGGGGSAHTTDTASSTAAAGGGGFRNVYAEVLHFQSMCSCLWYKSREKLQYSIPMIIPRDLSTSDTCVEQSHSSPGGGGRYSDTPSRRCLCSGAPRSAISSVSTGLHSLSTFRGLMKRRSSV
KCNK9 inh conf: confirmation of human KCNK9 potassium channel inhibitors; shares compounds with KCNK9 inh; AID 492992; HEK293 KCNK9 cells, FluxOR thallium flux fluorescence; inhibition, % at 10 µM; actives 43% (n = 4,900);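 active = thallium signal inhibited by more than 5 SD of the compound-free buffer control wells, on both duplicate plates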
Kir21 sel: selectivity of KCNK9 modulators against mouse Kir2.1; shares compounds with KCNK9 inh; Kir2.1 cells, FluxOR thallium flux fluorescence; inhibition, % at 10 µM; actives 4% (n = 4,900);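 active = thallium signal drop more than 5 SD beyond the mean of the no-compound control wells, seen in both duplicate plates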;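 note: signal is fluorescence rise after thallium addition divided by baseline fluorescence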
HEK293 Tl ctr: second check of KCNK9 modulator effects in non-induced HEK293 cells. shares compounds with KCNK9 inh. inhibition, % at 10 µM. actives 40% (n = 4,900). FluxOR thallium flux;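 active = thallium signal drop beyond 5 SD of the untreated control mean, on both duplicate plates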
Of the large screens only hits and unclear results are named; the others gave an inactive call (follow-up assays come after a bar, where shown).

Oc1ccc(Cl)cc1Cc1cc(Cl)ccc1O	KCNK9 inh -14 | KCNK9 inh conf 58% | Kir21 sel inactive | HEK293 Tl ctr 35%
Cc1[nH]n(-c2ccccc2)c(=O)c1/C=N/NC(=O)c1ccc(O)cc1O	none
O=C(NCCOc1nc(N2CCCCC2)nc(N2CCCCC2)n1)Nc1ccccc1	none
Cc1ccc(CN(C)C(=O)c2ccccc2Sc2ccccc2C#N)cc1	none
CCCCC(=O)Nc1cccc(-c2cn3ccsc3n2)c1	none
COc1ccc(N2CCN(c3cc(C)c4ccc(C)cc4n3)CC2)cc1	none
O=[N+]([O-])c1cccc(/C=N/N2CCN(Cc3ccccc3)CC2)c1	none
Cc1cccc(-n2c(Cc3ccccc3)nnc2SCc2ccc([N+](=O)[O-])cc2)c1	KCNK9 inh -14 | KCNK9 inh conf inactive | Kir21 sel inactive | HEK293 Tl ctr 41%
O=C(CSc1nc2ccccc2c(=O)n1-c1ccccc1)N1CCCc2ccccc21	none | KCNK9 inh conf inactive | Kir21 sel inactive | HEK293 Tl ctr inactive
CC(CCc1ccccc1)N(C)CC(O)c1cccc([N+](=O)[O-])c1 (centres undefined)	none
Cc1nn(Cc2ccc(Cl)cc2)c(=O)n1N(C)c1ncc(C(F)(F)F)cc1Cl	none | KCNK9 inh conf inactive | Kir21 sel inactive | HEK293 Tl ctr inactive
Cc1ccccc1C(=O)NC(=S)NCCc1ccccc1	none
O=C(N1CCN(c2ncccn2)CC1)C12CC3CC(CC(C3)C1)C2	none
CCOC(=O)c1c(C)[nH]c(C(=O)Cn2c(=O)c3c(ncn3CC)n(Cc3ccccc3)c2=O)c1C	none | KCNK9 inh conf inactive | Kir21 sel inactive | HEK293 Tl ctr inactive
CCOC(=O)c1ccn(CSc2c(F)c(F)cc(F)c2F)n1	none (no result: KCNQ1 block, KCNQ1 act, KCNK9 inh, hERG protect)
O=C(O)CC1(c2ccc(F)cc2)C2CC3CC(C2)CC1C3 (centres undefined)	none
Cc1ccc(C2(C)NC(=O)N(CC(=O)Nc3c(C)n(C)n(-c4ccccc4)c3=O)C2=O)cc1 (centres undefined)	none
COc1ccc(C2(C)C(C#N)C(=O)NC(=O)C2C#N)cc1 (centres undefined)	none (no result: KCNQ1 block, KCNQ1 act, KCNK9 inh, hERG protect)
Cc1ccccc1Nc1nnc(SCC2CCCCO2)s1 (centres undefined)	KCNK9 inh -8.78 | KCNK9 inh conf inactive | Kir21 sel inactive | HEK293 Tl ctr inactive
O=C(Nc1ccc(F)cc1F)Nc1sccc1-c1nc2ccccc2s1	KCNK9 inh -11 | KCNK9 inh conf 50% | Kir21 sel inactive | HEK293 Tl ctr 26%
O=C(COC(=O)/C=C/c1ccccc1[N+](=O)[O-])NCc1ccco1	none (no result: KCNQ1 block, KCNQ1 act, KCNK9 inh, hERG protect)
Cc1ccc(C(=O)CN(CCCC(N)=O)C(=O)c2ccncc2)cc1	none (no result: KCNQ1 block, KCNQ1 act, KCNK9 inh, hERG protect)
CCn1c(=O)c2sccc2n(CC(=O)NCCC2=CCCCC2)c1=O	none
COc1ccc2c(c1)c(C(=O)N/N=C/c1cn(C)c3ccccc13)c(C)n2C	KCNK9 inh -9.43 | KCNK9 inh conf inactive | Kir21 sel inactive | HEK293 Tl ctr inactive
Cc1nn2c(N3CCN(c4ccccn4)CC3)cc(C(C)C)nc2c1-c1ccccc1	KCNK9 inh -12 | KCNK9 inh conf 63% | Kir21 sel inactive | HEK293 Tl ctr 38%
CC(C)(C)NC(=O)C12CC3CC(CC(Cl)(C3)C1)C2	none
CCOC(=O)c1cccnc1SCC(=O)N(C)c1ccccc1	none
COc1ccc(COC(=O)Nc2cc3c(C(F)(F)F)nn(C)c3s2)cc1	none | KCNK9 inh conf inactive | Kir21 sel inactive | HEK293 Tl ctr inactive
C=CCN(C)CC/C=C1\c2ccccc2CSc2ccccc21	none | KCNK9 inh conf inactive | Kir21 sel inactive | HEK293 Tl ctr inactive
Cc1cc(O)c(CN2CCN(S(=O)(=O)c3cccs3)CC2)cc1C(C)C	none (no result: KCNQ1 block, KCNQ1 act, KCNK9 inh, hERG protect)
CCN(CCO)C(=O)c1ccc2nc(Cc3ccc(OC)cc3)oc2c1	none
O=C(COc1ccccc1C(=O)Nc1ccccc1)c1ccc(Br)cc1	KCNK9 inh -9.5 | KCNK9 inh conf 35% | Kir21 sel inactive | HEK293 Tl ctr inactive
CC(N=c1ccccn1C(=O)Nc1ccc(F)cc1)c1ccco1 (centres undefined)	none
COc1ccccc1-n1c(SCc2cc(=O)oc3cc(O)ccc23)nc2ccccc2c1=O	KCNK9 inh -8.3 | KCNK9 inh conf 32% | Kir21 sel inactive | HEK293 Tl ctr inactive
NC(=O)c1ccsc1NC(=O)CCS(=O)(=O)c1ccc(F)cc1	none
CCCCCCOC1(c2ccccc2)OC(=O)c2ccccc21 (centres undefined)	KCNK9 inh -14.8 | KCNK9 inh conf 79.0% | Kir21 sel inactive | HEK293 Tl ctr 50.0%
O=C(Nc1ccc(Oc2cccc(C(F)(F)F)c2)nc1)c1cccs1	none
O=C(COc1ccc(Br)cc1)Nc1ccccc1N1CCCC1	none
CC(c1cccs1)N(C(=O)Nc1ccccc1)C1CCCCC1 (centres undefined)	none | KCNK9 inh conf inactive | Kir21 sel inactive | HEK293 Tl ctr inactive
O=S(=O)(c1ccc(F)cc1)N1CCN(CCc2ccccc2)CC1	none | KCNK9 inh conf inactive | Kir21 sel inactive | HEK293 Tl ctr inactive
CN(CC(=O)N1CCN(Cc2ccccc2)CC1)C(=O)Cc1cccc2ccccc12	none (no result: KCNQ1 block, KCNQ1 act, KCNK9 inh, hERG protect)
Cn1c(N)c(S(=O)(=O)N2CCCC2)c(=O)n(C)c1=O	none
Clc1ccccc1CN(Cc1ccco1)Cc1nnnn1C1CCCC1	KCNK9 inh -9.9 | KCNK9 inh conf 60% | Kir21 sel 47% | HEK293 Tl ctr 41%
CN(CC(=O)Nc1cccc(S(=O)(=O)N2CCCC2)c1)CC(=O)Nc1ccc(F)c(F)c1F	none (no result: KCNQ1 block, KCNQ1 act, KCNK9 inh, hERG protect)
